Test results from ChEMBL document CHEMBL1671867, “Novel polymyxin derivatives carrying only three positive charges are effective antibacterial agents” (Antimicrob Agents Chemother, 2008).
Converted amounts (≈) assume the structure as drawn.

Columns and labels:
Assay type in all cases: functional
Escherichia coli [1] = assay: Antibacterial activity against Escherichia coli IH3080 by Etest method in presence of NAB7061
Escherichia coli [2] = assay: Antibacterial activity against Escherichia coli ATCC […] by Etest method in presence of 4 ug/ml NAB7064
Escherichia coli [3] = assay: Antibacterial activity against Escherichia coli ATCC […] by Etest method in presence of 1 ug/ml NAB7061
Klebsiella pneumoniae [4] = assay: Ratio of the MIC for Klebsiella pneumoniae ATCC 13883 in the absence of NAB7061 to MIC for Klebsiella pneumoniae ATCC 13883 in the presence of 4 ug/ml of NAB7061
Enterobacter cloacae [5] = assay: Antibacterial activity against Enterobacter cloacae ATCC 23355 by Etest method
Summary of the method: (§1)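 E-strip MIC on Mueller-Hinton agar without added peptide; inoculum per manufacturer, matching CLSI M2-A9.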

Klebsiella pneumoniae [6] = assay: Antibacterial activity against Klebsiella pneumoniae ATCC 13883 by Etest method in presence of 2 ug/ml NAB7061
Summary of the method: (§2)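 MICs of the antibiotic taken from E-strips on Mueller-Hinton agar, run both with and without peptide. […] Inoculum was prepared per the strip manufacturer, matching CLSI M2-A9.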

Escherichia coli [7] = assay: Antibacterial activity against Escherichia coli IH3080 by Etest method in presence of 2 ug/ml NAB7062
Escherichia coli [8] = assay: Antibacterial activity against Escherichia coli ATCC […] by Etest method in presence of NAB7061
Escherichia coli [9] = assay: Antibacterial activity against Escherichia coli ATCC […] by Etest method in presence of 2 ug/ml NAB7062
Klebsiella pneumoniae [10] = assay: Antibacterial activity against Klebsiella pneumoniae ATCC 13883 by Etest method in presence of 4 ug/ml NAB7061; summary of the method: as §2
Escherichia coli [11] = assay: Ratio of the MIC for Escherichia coli IH3080 in the absence of NAB7061 to MIC for Escherichia coli IH3080 in the presence of 4 ug/ml of NAB7061
Enterobacter cloacae [12] = assay: Ratio of the MIC for Enterobacter cloacae ATCC 23355 in the absence of NAB7061 to MIC for Enterobacter cloacae ATCC 23355 […] in the presence of 4 ug/ml of NAB7061
Enterobacter cloacae [13] = assay: Antibacterial activity against Enterobacter cloacae ATCC 23355 […] by Etest method in presence of NAB7061
Klebsiella pneumoniae [14] = assay: Antibacterial activity against Klebsiella pneumoniae ATCC 13883 by Etest method; summary of the method: as §2
Klebsiella pneumoniae [15] = assay: Antibacterial activity against Klebsiella pneumoniae ATCC 13883 by Etest method in presence of NAB7061; summary of the method: as §2
Escherichia coli [16] = assay: Antibacterial activity against Escherichia coli IH3080 by Etest method; summary of the method: as §1
Klebsiella pneumoniae [17] = assay: Antibacterial activity against Klebsiella pneumoniae ATCC 13883 by Etest method in presence of 1 ug/ml NAB7061; summary of the method: as §2
Enterobacter cloacae [18] = assay: Antibacterial activity against Enterobacter cloacae ATCC 23355 […] by Etest method in presence of 4 ug/ml NAB7064
Enterobacter cloacae [19] = assay: Antibacterial activity against Enterobacter cloacae ATCC 23355 […] by Etest method in presence of 1 ug/ml NAB7061
Escherichia coli [20] = assay: Antibacterial activity against Escherichia coli ATCC 25992 by Etest method; summary of the method: as §1
Escherichia coli [21] = assay: Antibacterial activity against Escherichia coli IH3080 by Etest method in presence of 4 ug/ml NAB7064
Escherichia coli [22] = assay: Antibacterial activity against Escherichia coli IH3080 by Etest method in presence of 1 ug/ml NAB7061
Enterobacter cloacae [23] = assay: Antibacterial activity against Enterobacter cloacae ATCC 23355 […] by Etest method in presence of 2 ug/ml NAB7062
Escherichia coli [24] = assay: Ratio of the MIC for Escherichia coli ATCC 25992 in the absence of NAB7061 to MIC for Escherichia coli ATCC 25992 in the presence of 4 ug/ml of NAB7061
Acinetobacter baumannii [25] = assay: Antibacterial activity against Acinetobacter baumannii F264 by Etest method in presence of NAB739
Acinetobacter baumannii [26] = assay: (§3) Antibacterial activity against Acinetobacter baumannii ATCC 19606 by Etest method in presence of […] NAB739
Acinetobacter baumannii [27] = assay: Antibacterial activity against Acinetobacter baumannii ATCC 19606 by Etest method
Pseudomonas aeruginosa [28] = assay: Antibacterial activity against Pseudomonas aeruginosa ATCC 27853by Etest method in presence of 0.5 ug/ml NAB739; summary of the method: as §2
Acinetobacter baumannii [29] = assay: Antibacterial activity against Acinetobacter baumannii F264 by Etest method in presence of 0.5 ug/ml NAB739
Acinetobacter baumannii [30] = assay: as §3; remark: listed apart in the source
Acinetobacter baumannii [31] = assay: Antibacterial activity against Acinetobacter baumannii ATCC 19606 by Etest method in presence of 0.5 ug/ml NAB739
Acinetobacter baumannii [32] = assay: (§4) Antibacterial activity against Acinetobacter baumannii F264 by Etest method in presence of […] NAB739
Acinetobacter baumannii [33] = assay: as §4; remark: listed apart in the source
Pseudomonas aeruginosa [34] = assay: (§5) Antibacterial activity against Pseudomonas aeruginosa ATCC 27853by Etest method in presence of […] NAB739
Pseudomonas aeruginosa [35] = assay: Antibacterial activity against Pseudomonas aeruginosa ATCC 27853by Etest method; summary of the method: as §2
Acinetobacter baumannii [36] = assay: Antibacterial activity against Acinetobacter baumannii F264 by Etest method in presence of 1 ug/ml NAB739
Acinetobacter baumannii [37] = assay: Antibacterial activity against Acinetobacter baumannii ATCC 19606 by Etest method in presence of NAB739
Pseudomonas aeruginosa [38] = assay: Antibacterial activity against Pseudomonas aeruginosa ATCC 27853by Etest method in presence of 2 ug/ml NAB739
Pseudomonas aeruginosa [39] = assay: Antibacterial activity against Pseudomonas aeruginosa ATCC 27853by Etest method in presence of 1 ug/ml NAB739; summary of the method: as §2
Acinetobacter baumannii [40] = assay: Antibacterial activity against Acinetobacter baumannii ATCC 19606 by Etest method in presence of 1 ug/ml NAB739
Pseudomonas aeruginosa [41] = assay: as §5; remark: listed apart in the source
Acinetobacter baumannii [42] = assay: Antibacterial activity against Acinetobacter baumannii F264 by Etest method; summary of the method: as §1

CC[C@H]1OC(=O)[C@H](C)[C@@H](O[C@H]2C[C@@](C)(OC)[C@@H](O)[C@H](C)O2)[C@H](C)[C@@H](O[C@@H]2O[C@H](C)C[C@H](N(C)C)[C@H]2O)[C@](C)(O)C[C@@H](C)CN(C)[C@H](C)[C@@H](O)[C@]1(C)O [AZITHROMYCIN]
MIC (Escherichia coli [1]): 0.173 µg/mL | MIC (Escherichia coli [2]): 0.094 µg/mL | MIC (Escherichia coli [3]): 0.5 µg/mL | Ratio (Klebsiella pneumoniae [4]): 31 | MIC (Enterobacter cloacae [5]): 6 µg/mL (≈ 8.01 µM) | MIC (Klebsiella pneumoniae [6]): 0.19 µg/mL | MIC (Escherichia coli [7]): 0.19 µg/mL | fractional inhibitory concentration index (FICI) (Escherichia coli [8]): 0.157 | MIC (Escherichia coli [9]): 0.19 µg/mL | MIC (Klebsiella pneumoniae [10]): 0.047 µg/mL | Ratio (Escherichia coli [11]): 31 | Ratio (Enterobacter cloacae [12]): 32 | MIC (Enterobacter cloacae [13]): 0.438 µg/mL | MIC (Klebsiella pneumoniae [14]): 2 µg/mL (≈ 2.67 µM) | MIC (Klebsiella pneumoniae [15]): ≤ 0.126 µg/mL | MIC (Escherichia coli [16]): 2 µg/mL (≈ 2.67 µM) | MIC (Klebsiella pneumoniae [17]): 0.19 µg/mL | MIC (Enterobacter cloacae [18]): 0.19 µg/mL | MIC (Enterobacter cloacae [19]): 4 µg/mL | MIC (Escherichia coli [20]): 3 µg/mL (≈ 4.01 µM) | MIC (Escherichia coli [21]): 0.064 µg/mL | MIC (Escherichia coli [22]): 0.75 µg/mL | MIC (Enterobacter cloacae [23]): 1.5 µg/mL | Ratio (Escherichia coli [24]): 24

CC(=O)O[C@H]1C[C@@]2(C)[C@@H](C[C@@H](O)[C@H]3[C@@]4(C)CC[C@@H](O)[C@@H](C)[C@@H]4CC[C@@]32C)/C1=C(\CCC=C(C)C)C(=O)O [FUSIDIC ACID]
fractional inhibitory concentration index (FICI) (Acinetobacter baumannii [25]): <=0.172 | MIC (Acinetobacter baumannii [26]): 12 µg/mL | MIC (Acinetobacter baumannii [27]): > 256 µg/mL | MIC (Pseudomonas aeruginosa [28]): > 256 µg/mL | MIC (Acinetobacter baumannii [29]): 3 µg/mL | MIC (Acinetobacter baumannii [30]): 32 µg/mL | MIC (Acinetobacter baumannii [31]): 4 µg/mL | MIC (Acinetobacter baumannii [32]): 12 µg/mL | MIC (Acinetobacter baumannii [33]): 32 µg/mL | MIC (Pseudomonas aeruginosa [34]): > 256 µg/mL | MIC (Pseudomonas aeruginosa [35]): > 256 µg/mL | MIC (Acinetobacter baumannii [36]): 1 µg/mL | fractional inhibitory concentration index (FICI) (Acinetobacter baumannii [37]): <=0.172 | MIC (Pseudomonas aeruginosa [38]): 192 µg/mL | MIC (Pseudomonas aeruginosa [39]): > 256 µg/mL | MIC (Acinetobacter baumannii [40]): 1 µg/mL | MIC (Pseudomonas aeruginosa [41]): > 256 µg/mL | MIC (Acinetobacter baumannii [42]): > 256 µg/mL

CC[C@H]1OC(=O)[C@H](C)[C@@H](O[C@H]2C[C@@](C)(OC)[C@@H](O)[C@H](C)O2)[C@H](C)[C@@H](O[C@@H]2O[C@H](C)C[C@H](N(C)C)[C@H]2O)[C@](C)(O)C[C@@H](C)C(=O)[C@H](C)[C@@H](O)[C@]1(C)O [ERYTHROMYCIN]
MIC (Escherichia coli [1]): 0.25 µg/mL | MIC (Escherichia coli [2]): 0.75 µg/mL | MIC (Escherichia coli [3]): 6 µg/mL | Ratio (Klebsiella pneumoniae [4]): 24 | MIC (Enterobacter cloacae [5]): 64 µg/mL (≈ 87.2 µM) | MIC (Klebsiella pneumoniae [6]): 2 µg/mL | MIC (Escherichia coli [7]): 2 µg/mL | fractional inhibitory concentration index (FICI) (Escherichia coli [8]): 0.188 | MIC (Escherichia coli [9]): 2 µg/mL | MIC (Klebsiella pneumoniae [10]): 0.5 µg/mL | Ratio (Escherichia coli [11]): 32 | Ratio (Enterobacter cloacae [12]): 21 | MIC (Enterobacter cloacae [13]): 0.375 µg/mL | MIC (Klebsiella pneumoniae [14]): 24 µg/mL (≈ 32.7 µM) | MIC (Klebsiella pneumoniae [15]): ≤ 0.143 µg/mL | MIC (Escherichia coli [16]): 16 µg/mL (≈ 21.8 µM) | MIC (Klebsiella pneumoniae [17]): 4 µg/mL | MIC (Enterobacter cloacae [18]): 1.5 µg/mL | MIC (Enterobacter cloacae [19]): 48 µg/mL | MIC (Escherichia coli [20]): 32 µg/mL (≈ 43.6 µM) | MIC (Escherichia coli [21]): 0.38 µg/mL | MIC (Escherichia coli [22]): 4 µg/mL | MIC (Enterobacter cloacae [23]): 8 µg/mL | Ratio (Escherichia coli [24]): 32
